One may read the logD as lipophilicity at a set pH, counting ionised and neutral species.

The nature of data set [1]: Distribution coefficient, log D between 1-octonol and aqueous phosphate buffer at pH 7.4. The note with it: 1-octanol/aqueous phosphate buffer. The format is physicochemical. In outline: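 logD measured as distribution between 1-octanol and aqueous phosphate buffer, pH 7.4.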
The nature of data set [2]: Intrinsic clearance in rat hepatocytes assessed per million cells. In kind it is ADME, cell-based, Hepatocyte. The settings on record: read-out: CLH.

As to `C[C@@H]1CN(c2nnc(C(F)(F)F)o2)CCN1c1ncc(OCc2ccc(CS(C)(=N)=O)cc2F)cn1` (stereo partly drawn), the log distribution coefficient (logD) in data set [1] was found to be 2.1.

As to `C[C@@H]1CN(c2nc(C(F)(F)F)no2)CCN1c1ncc(OCc2ccc(CS(C)(=N)=O)cc2F)cn1` (stereo partly drawn), the logD in data set [1] was 2.8.

The molecule `C[C@@H]1CN(c2nc(C(F)(F)F)no2)CCN1c1ncc(OCc2ccc(C[S+](C)[O-])cc2F)cn1` (stereo partly drawn) showed a logD in data set [1] of 3.4. Consider `C[C@@H]1CN(c2nc(C(F)(F)F)no2)CCN1c1ncc(OCc2ccc(N=S(C)(C)=O)cc2F)cn1`, for which, in data set [1], the logD was 3.4. The molecule `C[C@@H]1CN(c2nnc(C(F)(F)F)o2)CCN1c1ncc(OCc2ccc(S(C)(=O)=O)cc2F)cn1` registered a logD in data set [1] of 3. `C[C@@H]1CN(c2nnc(C(F)(F)F)o2)CCN1c1ncc(OCc2ccc(-n3cnnn3)cc2F)cn1` displayed a logD in data set [1] of 3.6.

In data set [1], `C[C@@H]1CN(c2nnc(C(F)(F)F)o2)CCN1c1ncc(OCc2ccc(C#N)cc2F)cn1` gave a logD of 3.8. `CC(C)c1noc(N2CCN(c3ncc(OCc4ccc(CS(C)(=O)=O)cc4F)cn3)[C@H](C)C2)n1` came in with a logD in data set [1] of 3.1. Molecule `C[C@@H]1CN(c2nnc(C(F)(F)F)o2)CCN1c1ncc(OCc2ccc(C[S+](C)[O-])cc2F)cn1` (stereo partly drawn) displayed a logD in data set [1] of 2.6. For the same molecule, the hepatocyte CLint in data set [2] was determined as 53 µL/min/1e6 cells. As for `C[C@@H]1CN(c2nnc(C(F)(F)F)o2)CCN1c1ncc(OCc2ccc(CS(C)(=O)=O)cc2F)cn1`, in data set [1], the logD came to 2.9. Moreover, in data set [2], the hepatocyte CLint was 9 µL/min/1e6 cells. `C[C@@H]1CN(c2nnc(C(F)(F)F)o2)CCN1c1ncc(OCc2ccc(C#N)cc2C#N)cn1`: the logD in data set [1] worked out at 2.8.

Source of the values: ChEMBL document CHEMBL3351317 (J Med Chem, 2014).
